Source: ChEMBL document CHEMBL5058577, “EUbOPEN Chemogenomics Library 2 (Multiplex)” (2022)

System: Fibroblast
Experiment: Multiplex assay against human fibroblast
Type: toxicity, cell-based
Procedure, shortened: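 Live cells were stained at seeding with Hoechst33342, BioTracker Green Microtubule Cytoskeleton Dye, MitoTracker Red and Annexin V Alexa Fluor 680, then imaged on a CQ1 microscope at 37°C and 5% CO2 after compound addition. CellPathfinder machine-learning gating split cells into Hoechst high-intensity objects or normal cells. Normal cells were split into healthy, pyknosed or fragmented nuclei, and pyknosed cells into mitotic or apoptotic. Tubulin, mitochondrial-mass and membrane-permeability phenotypes are per cents of healthy-nucleus cells.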

[1] = 12 h, 1 µM, compound concentration 1 uM, replicate 1
[2] = 12 h, 1 µM, compound concentration 1 uM, replicate 2
[3] = 12 h, 10 µM, compound concentration 10 uM, replicate 1
[4] = 12 h, 10 µM, compound concentration 10 uM, replicate 2
[5] = 24 h, 1 µM, compound concentration 1 uM, replicate 1
[6] = 24 h, 1 µM, compound concentration 1 uM, replicate 2
[7] = 24 h, 10 µM, compound concentration 10 uM, replicate 1
[8] = 24 h, 10 µM, compound concentration 10 uM, replicate 2
[9] = 48 h, 1 µM, compound concentration 1 uM, replicate 1
[10] = 48 h, 1 µM, compound concentration 1 uM, replicate 2
[11] = 48 h, 10 µM, compound concentration 10 uM, replicate 1
[12] = 48 h, 10 µM, compound concentration 10 uM, replicate 2

CN(C)C(=O)Cn1cc(-c2ccc(-c3cncc4ccccc34)cc2)cn1
Population Apoptotic (%) [1]: 47%
Population Fragmented Nuclei (%) [1]: 10%
Population Healthy Nuclei (%) [1]: 72%
Population Hoechst High Intensity Objects (%) [1]: 0%
Population Membrane Permeable-Phenotype (%) [1]: 0%
Population Mitochondria Different-Phenotype (%) [1]: 5%
Population Mitotic Cells (%) [1]: 52%
Population Normal (%) [1]: 100%
Population Pyknosed Nuclei (%) [1]: 16%
Population Tubulin-Different-Phenotype (%) [1]: 31%
Total Cell Count [1]: 139
Population Apoptotic (%) [2]: 32%
Population Fragmented Nuclei (%) [2]: 33%
Population Healthy Nuclei (%) [2]: 46%
Population Hoechst High Intensity Objects (%) [2]: 5%
Population Membrane Permeable-Phenotype (%) [2]: 5%
Population Mitochondria Different-Phenotype (%) [2]: 2%
Population Mitotic Cells (%) [2]: 67%
Population Normal (%) [2]: 94%
Population Pyknosed Nuclei (%) [2]: 20%
Population Tubulin-Different-Phenotype (%) [2]: 54%
Total Cell Count [2]: 161
Population Apoptotic (%) [3]: 33%
Population Fragmented Nuclei (%) [3]: 13%
Population Healthy Nuclei (%) [3]: 69%
Population Hoechst High Intensity Objects (%) [3]: 4%
Population Membrane Permeable-Phenotype (%) [3]: 1%
Population Mitochondria Different-Phenotype (%) [3]: 12%
Population Mitotic Cells (%) [3]: 66%
Population Normal (%) [3]: 95%
Population Pyknosed Nuclei (%) [3]: 16%
Population Tubulin-Different-Phenotype (%) [3]: 52%
Total Cell Count [3]: 113
Population Fragmented Nuclei (%) [4]: 40%
Population Healthy Nuclei (%) [4]: 42%
Population Hoechst High Intensity Objects (%) [4]: 9%
Population Membrane Permeable-Phenotype (%) [4]: 18%
Population Mitochondria Different-Phenotype (%) [4]: 5%
Population Normal (%) [4]: 90%
Population Tubulin-Different-Phenotype (%) [4]: 81%
Total Cell Count [4]: 98
Population Apoptotic (%) [5]: 47%
Population Fragmented Nuclei (%) [5]: 12%
Population Healthy Nuclei (%) [5]: 73%
Population Hoechst High Intensity Objects (%) [5]: 5%
Population Membrane Permeable-Phenotype (%) [5]: 0%
Population Mitochondria Different-Phenotype (%) [5]: 3%
Population Mitotic Cells (%) [5]: 52%
Population Normal (%) [5]: 94%
Population Pyknosed Nuclei (%) [5]: 14%
Population Tubulin-Different-Phenotype (%) [5]: 37%
Total Cell Count [5]: 137
Population Apoptotic (%) [6]: 48%
Population Fragmented Nuclei (%) [6]: 40%
Population Healthy Nuclei (%) [6]: 38%
Population Membrane Permeable-Phenotype (%) [6]: 7%
Population Mitochondria Different-Phenotype (%) [6]: 5%
Population Mitotic Cells (%) [6]: 51%
Population Pyknosed Nuclei (%) [6]: 20%
Population Tubulin-Different-Phenotype (%) [6]: 61%
Total Cell Count [6]: 156
Population Apoptotic (%) [7]: 50%
Population Fragmented Nuclei (%) [7]: 20%
Population Healthy Nuclei (%) [7]: 62%
Population Hoechst High Intensity Objects (%) [7]: 8%
Population Membrane Permeable-Phenotype (%) [7]: 0%
Population Mitochondria Different-Phenotype (%) [7]: 12%
Population Mitotic Cells (%) [7]: 50%
Population Normal (%) [7]: 91%
Population Pyknosed Nuclei (%) [7]: 17%
Population Tubulin-Different-Phenotype (%) [7]: 59%
Total Cell Count [7]: 113
Population Apoptotic (%) [8]: 41%
Population Fragmented Nuclei (%) [8]: 41%
Population Healthy Nuclei (%) [8]: 43%
Population Hoechst High Intensity Objects (%) [8]: 5%
Population Membrane Permeable-Phenotype (%) [8]: 11%
Population Mitochondria Different-Phenotype (%) [8]: 8%
Population Mitotic Cells (%) [8]: 58%
Population Normal (%) [8]: 94%
Population Pyknosed Nuclei (%) [8]: 15%
Population Tubulin-Different-Phenotype (%) [8]: 85%
Total Cell Count [8]: 85
Population Apoptotic (%) [9]: 76%
Population Fragmented Nuclei (%) [9]: 21%
Population Healthy Nuclei (%) [9]: 65%
Population Hoechst High Intensity Objects (%) [9]: 6%
Population Membrane Permeable-Phenotype (%) [9]: 3%
Population Mitochondria Different-Phenotype (%) [9]: 8%
Population Mitotic Cells (%) [9]: 23%
Population Normal (%) [9]: 93%
Population Pyknosed Nuclei (%) [9]: 12%
Population Tubulin-Different-Phenotype (%) [9]: 57%
Total Cell Count [9]: 144
Population Apoptotic (%) [10]: 44%
Population Fragmented Nuclei (%) [10]: 36%
Population Healthy Nuclei (%) [10]: 40%
Population Hoechst High Intensity Objects (%) [10]: 7%
Population Membrane Permeable-Phenotype (%) [10]: 5%
Population Mitochondria Different-Phenotype (%) [10]: 7%
Population Mitotic Cells (%) [10]: 55%
Population Normal (%) [10]: 92%
Population Pyknosed Nuclei (%) [10]: 22%
Population Tubulin-Different-Phenotype (%) [10]: 77%
Total Cell Count [10]: 141
Population Apoptotic (%) [11]: 72%
Population Fragmented Nuclei (%) [11]: 24%
Population Healthy Nuclei (%) [11]: 54%
Population Hoechst High Intensity Objects (%) [11]: 9%
Population Membrane Permeable-Phenotype (%) [11]: 0%
Population Mitochondria Different-Phenotype (%) [11]: 20%
Population Mitotic Cells (%) [11]: 27%
Population Normal (%) [11]: 90%
Population Pyknosed Nuclei (%) [11]: 20%
Population Tubulin-Different-Phenotype (%) [11]: 55%
Total Cell Count [11]: 117
Population Apoptotic (%) [12]: 12%
Population Fragmented Nuclei (%) [12]: 47%
Population Healthy Nuclei (%) [12]: 44%
Population Hoechst High Intensity Objects (%) [12]: 0%
Population Membrane Permeable-Phenotype (%) [12]: 8%
Population Mitochondria Different-Phenotype (%) [12]: 13%
Population Mitotic Cells (%) [12]: 87%
Population Normal (%) [12]: 99%
Population Pyknosed Nuclei (%) [12]: 7%
Population Tubulin-Different-Phenotype (%) [12]: 73%
Total Cell Count [12]: 102
